# The list is not random: actives were taken first. Their share in the collection is about 2.5%.
# TRPML3 ag: human mucolipin-3 channel agonism; 0.29% of 220,000 active; activation, % at 3 µM; HEK293 TRPML3-YFP, Fluo-8 calcium fluorescence; 100% = the carbachol control signal;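 active = activation above its plate's cutoff, the mean activation of the plate's test wells plus 3 SD, cut at about 12% in these data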;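 note: 0% = DMSO only wells and 100% = carbachol wells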
# Target sequence (Q8TDD5 whole entry, looked up): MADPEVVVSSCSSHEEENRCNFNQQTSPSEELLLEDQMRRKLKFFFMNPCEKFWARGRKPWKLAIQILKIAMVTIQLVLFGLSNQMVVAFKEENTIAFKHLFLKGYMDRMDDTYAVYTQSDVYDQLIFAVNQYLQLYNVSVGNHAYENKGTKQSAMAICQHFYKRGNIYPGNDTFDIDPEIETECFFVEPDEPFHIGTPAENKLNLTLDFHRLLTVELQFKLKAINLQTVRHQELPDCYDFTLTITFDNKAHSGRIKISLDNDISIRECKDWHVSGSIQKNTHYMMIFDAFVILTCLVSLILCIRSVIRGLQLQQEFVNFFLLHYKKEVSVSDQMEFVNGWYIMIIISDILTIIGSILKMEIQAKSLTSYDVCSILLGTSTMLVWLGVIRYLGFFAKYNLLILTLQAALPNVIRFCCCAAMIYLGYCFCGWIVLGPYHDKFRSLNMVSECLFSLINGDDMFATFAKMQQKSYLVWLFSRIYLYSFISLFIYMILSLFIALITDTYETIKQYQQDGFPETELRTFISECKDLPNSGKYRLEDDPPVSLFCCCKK
#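 Material: HEK293 cells stably carrying human TRPML3-YFP; compound dosing: single dose, 3 µM final nominal compound, 0.3% DMSO final; incubation: 1-h 37 °C dye load, 5-s basal, 120-s post-compound reads; technique: Fluo-8 intracellular calcium fluorescence, excitation 470-495 nm, emission 515-575 nm; read-out basis: percent activation from peak-to-basal fluorescence ratio, scaled between DMSO and carbachol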
# CHO parental Ca: signal in parental CHO cells, OX1R antagonist counter-screen; inhibition, % at 5.6 µM; 0.63% of 330,000 active; parental CHO-K1, ATP-induced calcium, Fluo-8 fluorescence;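 active = inhibition above that plate's mean sample inhibition plus 3 SD, cut at about 26% in these data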;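 note: 0% = ATP-challenged DMSO wells and 100% = DMSO wells without ATP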
#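 Test system: untransfected parental CHO cell line. Compound: one dose, 5.6 µM nominal. Detection: intracellular calcium via Fluo-8 no-wash fluorescent dye. Measure: % inhibition. Benchmarks: ATP-challenged DMSO wells low, unchallenged DMSO wells high.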
# OX1R antag-1: OX1R (human) antagonism. OX1R-expressing cells, FRET antagonist read-out. inhibition, % at 6.6 µM. 1.8% of 330,000 active. AID 485270; in the data active = inhibition mostly above about 38%, no sharp cut-off; inactive = mostly below about 40%;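 note: 0% = agonist challenge alone and 100% = reference antagonist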
# OX1R antag-2: antagonists of human orexin 1 receptor; O43613; CHO/OX1R cells, Fluo-8 calcium fluorescence, orexin A; inhibition, % at 5 µM; 0.43% of 330,000 active; AID 434989;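 active = inhibition above its plate's threshold, mean inhibition of all tested compounds on the plate plus 3 SD, cut at about 37% in these data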;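 note: 0% = orexin A challenge wells and 100% = SB-334867-A antagonist wells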
# zfTRPN1 agonist: activates the zebrafish TRPN1 channel; HEK293 zebrafish TRPN1-YFP, Fluo-8 calcium fluorescence; 100% = response to 87 µM carbachol; activation, % at 3 µM; 0.18% of 220,000 active;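 active = activation above its plate's cutoff, the mean activation of test wells on that plate plus 3 SD, cut at about 19% in these data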;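 note: 0% = DMSO alone and 100% = 87 µM carbachol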
#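 Material – zebrafish TRPN1-YFP in HEK293 cells · Doses – 3 µM single point · Schedule – dye 1 h 37 °C plus 30 min RT · Signal – Fluo-8 calcium fluorescence, excitation 470-495 nm, emission 515-575 nm · Read-out – % activation versus carbachol response · Control set – carbachol high, DMSO low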
# * marks the source's active call; other numbers are inactive results; . = no result given.
SMILES,TRPML3 ag,CHO parental Ca,OX1R antag-1,OX1R antag-2,zfTRPN1 agonist
COc1ccc(N2CCN(C(=O)CCC(=O)N3CCOc4ccc(Cl)cc43)CC2)cc1,.,2.4,17.4,-19.1,.
O=[N+]([O-])c1ccc(Sc2ccccn2)nc1,0.7,2.0,72.7*,0.4,-0.7
O=C(c1ccc([N+](=O)[O-])cc1)N(c1ccccn1)c1ccccn1,0.3,1.0,74.3*,-11.1,2.5
CCN1C(=O)C(CC(=O)Nc2ccccc2Cl)N(NC(=O)c2cccc(F)c2)C1=S (stereo not given),.,-6.3,74.6*,9.0,.
N#C/C(=N\Nc1cccc(C(F)(F)F)c1)C(=O)c1ccsc1,13.7*,1.3,54.8*,35.9,24.2*
CC(C)(C)SCCNS(=O)(=O)c1ccc(C#N)cc1,0.6,-0.8,2.0,5.6,0.6
O=C(c1ccccc1)N1N=C(c2cccs2)CC1c1ccccc1O (stereo not given),.,-3.9,7.6,-29.3,.
CCOc1ccccc1N(CC(=O)NCCc1ccc(OC)c(OC)c1)S(=O)(=O)c1ccccc1,.,-16.0,75.7*,6.2,.
O=C(Nc1ccccc1)C1CCCN1S(=O)(=O)c1ccc(Br)cc1 (stereo not given),.,-11.9,64.0*,16.5,.
NS(=O)(=O)c1ccc(CCNC(=O)c2ccc([N+](=O)[O-])s2)cc1,.,21.6,65.8*,0.2,.
Cc1nn(Cc2ccccc2)c(C)c1NC(=O)c1ccc([N+](=O)[O-])cc1[N+](=O)[O-],0.8,-2.9,45.0*,-12.6,1.8
Oc1ccc(Cl)cc1C=Nc1ccc2c3c(cccc13)CC2,4.6,59.4*,13.1,62.2*,8.2
CCc1cc(-c2[nH]ncc2-c2ccc([N+](=O)[O-])cc2)c(O)cc1OC,.,59.6*,17.2,-10.1,.
CCN(c1ccccc1)S(=O)(=O)c1cccc(C(=O)Nc2ccc(C)cn2)c1,.,-23.4,28.4,-37.0,.
COc1cccc(C2/C(=C(\O)c3ccc4c(c3)OCCO4)C(=O)C(=O)N2CCCN2CCOCC2)c1OC (stereo not given),.,-0.6,7.8,-5.8,.
COc1ccc(CC(=O)NCC(=O)N=Nc2c(O)[nH]c3ccccc23)cc1,.,2.0,34.0,7.7,.
Cc1ccc2c(c1)N(C(=O)CCC(=O)NCc1cccc(Br)c1)CC(C)O2 (stereo not given),.,-20.6,18.9,-48.4,.
CCCc1nnc(SCC(=O)N2CCCC2)n1Cc1ccco1,-0.3,-13.8,0.8,-8.3,0.3
O=S(=O)(c1ccc(NC(=S)N/N=C/c2c3ccccc3cc3ccccc23)cc1)N1CCOCC1,0.7,-9.5,19.5,-7.2,1.1
CCCNC(=O)C1CCC(CNS(=O)(=O)c2cccc3nsnc23)CC1 (stereo not given),.,0.3,33.6,7.6,.
CC(C)CC(=O)N=Nc1c(O)[nH]c2ccccc12,0.0,-4.8,53.5*,-10.5,1.3
Cc1cccc(NC(=O)COC(=O)c2nn(C)c(=O)c3ccccc23)c1C,.,-3.4,2.5,-9.3,.
[O-][n+]1c2c(c3c4non(O)c4ccc31)CCCC2,0.3,6.4,53.8*,24.0,4.1
COc1ccc(-c2cnc3c(-c4ccc(F)cc4)cnn3c2N)cc1,.,-13.9,17.1,-23.3,.
Cc1ccc(F)cc1NC(=O)CSCc1nc2sc(C)c(C)c2c(=O)[nH]1,.,-42.5,25.6,-15.5,.
SMILES,TRPML3 ag,CHO parental Ca,OX1R antag-1,OX1R antag-2,zfTRPN1 agonist
Cc1ccc(CN2CCN(CC(=O)N=Nc3c(O)[nH]c4ccccc34)CC2)cc1,2.0,-27.2,65.6*,-1.0,2.6
COc1cc(/C=N/N(c2ccccc2)c2ccccc2)ccc1O,.,-16.4,5.2,-19.1,.
Cn1c2ccccc2c2cc([N+](=O)[O-])ccc21,1.0,-20.7,14.9,-15.5,-0.8
CN(C)c1ccc([N+](=O)[O-])cc1C(=O)O,0.1,-4.6,52.3,-5.4,-0.9
O=C(Nc1nccs1)c1ccc(-c2ccccc2Cl)o1,-0.8,-36.0,59.1*,8.3,-1.9
CCN1CCc2c(C#N)c(N3CCOCC3)nc(NCc3ccccc3)c2C1,0.9,.,.,.,0.7
CC(OC(=O)c1ccc([N+](=O)[O-])s1)C(=O)NC1CCCCC1C (stereo not given),.,-16.9,38.0*,-5.3,.
O=C(NCc1ccc(C(F)(F)F)cc1)c1ccc2c(c1)S(=O)(=O)c1ccccc1C2=O,.,-1.2,19.6,-18.1,.
O=S1(=O)N(Cc2ccccc2F)CCCN1Cc1c(F)cccc1Cl,.,66.4*,15.5,35.8,.
Cc1ccc(C(=O)Nc2ccc(N3CCN(C(=O)c4cccs4)CC3)cc2)c(Cl)c1,.,-14.0,23.4,-17.4,.
CCCCc1ccc(NC(=O)CSC2=NN3CCCC(=O)N=C3S2)cc1,.,-2.7,32.1,-11.3,.
CCOC(=O)c1snc2c(=O)[nH]cnc12,0.0,4.0,41.7*,-1.2,3.7
NS(=O)(=O)c1ccc(CCNc2ncnc3sccc23)cc1,1.0,21.9,9.9,8.6,3.7
C=CCNc1ncnc2sc(SC)nc12,0.6,-8.8,6.8,-7.3,1.1
Cc1c(O)cc2c(c1O)C(=O)CC(c1ccccc1)O2 (stereo not given),.,100.1*,3.5,105.1*,.
NS(=O)(=O)c1ccc(N=Nc2ccc(O)c3ncccc23)cc1,.,-3.1,3.3,-15.4,.
N#Cc1ccc(CSc2nnc(-c3ccncc3)n2CCc2ccccc2)cc1,0.2,-21.8,46.8,-14.8,1.3
CC(=O)c1sc(NC(=O)C2CCCN2S(=O)(=O)c2ccccc2F)nc1C (stereo not given),.,-17.8,37.0*,36.6,.
Cc1ccc(NC(=O)c2csc(-c3ccccc3)c2C)cc1,-0.7,.,.,.,-1.1
O=C(Nc1ccc(Cl)c(Cl)c1)c1ccccc1,.,-6.7,33.4,7.6,.
Cc1c(C(=O)Nc2cccc([N+](=O)[O-])c2)csc1-c1ccccc1,0.8,-4.1,72.2*,8.9,0.4
COc1ccc(C(=O)NCCCCNC(=O)c2ccc(OC)c(OC)c2)cc1OC,.,-6.5,11.9,-7.0,.
CC(=O)N(C1=C(N)C(=O)c2ccccc2C1=O)c1ccccc1,.,-3.4,45.5*,-11.7,.
O=C(CC(c1ccccc1)(c1ccccc1)c1ccccc1)N[C@@H](Cc1ccc(O)cc1)C(=O)O,0.7,-15.9,50.0*,-2.4,-0.1
COc1ccc(CCNC(=O)CCS(=O)(=O)c2cccc3nsnc23)cc1OC,0.8,-15.9,76.7*,-18.5,0.0
Cc1[nH]c2ccccc2c1/C=N/NC(=O)c1cc(-c2ccccc2)n[nH]1,-0.6,6.7,70.0*,30.2,2.0
CCN=C1SC(CC(=O)NCCc2ccc(OC)c(OC)c2)C(=O)N1CC (stereo not given),0.8,-7.0,7.1,-7.8,1.8
NC(=O)COC(=O)CNC(=O)c1cc(Cl)cc([N+](=O)[O-])c1,0.4,0.7,53.4*,-14.7,2.3
